Test system: U2OS
Assay: Multiplex assay against U2OS
Assay type: toxicity, cell-based
Details: human
Summary of the method: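 Per cents of healthy-nucleus cells form the tubulin, mitochondrial-mass and membrane-permeability phenotype values. Live cells were stained at seeding with Hoechst33342, BioTracker Green Microtubule Cytoskeleton Dye, MitoTracker Red and Annexin V Alexa Fluor 680. After compound addition they were imaged on a CQ1 microscope at 37°C and 5% CO2, and CellPathfinder machine-learning gating split them into Hoechst high-intensity objects or normal cells, normal cells into healthy, pyknosed or fragmented nuclei, and pyknosed cells into mitotic or apoptotic.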

[1] = 12 h, 1 µM, compound concentration 1 uM, replicate 1
[2] = 12 h, 1 µM, compound concentration 1 uM, replicate 2
[3] = 12 h, 10 µM, compound concentration 10 uM, replicate 1
[4] = 12 h, 10 µM, compound concentration 10 uM, replicate 2
[5] = 24 h, 1 µM, compound concentration 1 uM, replicate 1
[6] = 24 h, 1 µM, compound concentration 1 uM, replicate 2
[7] = 24 h, 10 µM, compound concentration 10 uM, replicate 1
[8] = 24 h, 10 µM, compound concentration 10 uM, replicate 2
[9] = 48 h, 1 µM, compound concentration 1 uM, replicate 1
[10] = 48 h, 1 µM, compound concentration 1 uM, replicate 2
[11] = 48 h, 10 µM, compound concentration 10 uM, replicate 1
[12] = 48 h, 10 µM, compound concentration 10 uM, replicate 2

CCCCC1=NC2(CCCC2)C(=O)N1Cc1ccc(-c2ccccc2-c2nnn[nH]2)cc1 [IRBESARTAN]
Population Apoptotic (%) [1]: 83% | Population Fragmented Nuclei (%) [1]: 25% | Population Healthy Nuclei (%) [1]: 66% | Population Hoechst High Intensity Objects (%) [1]: 2% | Population Membrane Permeable-Phenotype (%) [1]: 5% | Population Mitochondria Different-Phenotype (%) [1]: 1% | Population Mitotic Cells (%) [1]: 16% | Population Normal (%) [1]: 97% | Population Pyknosed Nuclei (%) [1]: 7% | Population Tubulin-Different-Phenotype (%) [1]: 1% | Total Cell Count [1]: 233 | Population Apoptotic (%) [2]: 77% | Population Fragmented Nuclei (%) [2]: 9% | Population Healthy Nuclei (%) [2]: 82% | Population Hoechst High Intensity Objects (%) [2]: 0% | Population Membrane Permeable-Phenotype (%) [2]: 11% | Population Mitotic Cells (%) [2]: 22% | Population Normal (%) [2]: 99% | Population Tubulin-Different-Phenotype (%) [2]: 8% | Total Cell Count [2]: 124 | Population Apoptotic (%) [3]: 91% | Population Fragmented Nuclei (%) [3]: 22% | Population Healthy Nuclei (%) [3]: 68% | Population Hoechst High Intensity Objects (%) [3]: 2% | Population Membrane Permeable-Phenotype (%) [3]: 4% | Population Mitochondria Different-Phenotype (%) [3]: 3% | Population Mitotic Cells (%) [3]: 8% | Population Normal (%) [3]: 97% | Population Pyknosed Nuclei (%) [3]: 9% | Population Tubulin-Different-Phenotype (%) [3]: 2% | Total Cell Count [3]: 254 | Population Apoptotic (%) [4]: 100% | Population Fragmented Nuclei (%) [4]: 18% | Population Healthy Nuclei (%) [4]: 74% | Population Hoechst High Intensity Objects (%) [4]: 0% | Population Membrane Permeable-Phenotype (%) [4]: 8% | Population Mitochondria Different-Phenotype (%) [4]: 6% | Population Mitotic Cells (%) [4]: 0% | Population Normal (%) [4]: 100% | Population Pyknosed Nuclei (%) [4]: 8% | Population Tubulin-Different-Phenotype (%) [4]: 8% | Total Cell Count [4]: 100 | Population Apoptotic (%) [5]: 70% | Population Fragmented Nuclei (%) [5]: 23% | Population Healthy Nuclei (%) [5]: 69% | Population Hoechst High Intensity Objects (%) [5]: 3% | Population Membrane Permeable-Phenotype (%) [5]: 6% | Population Mitochondria Different-Phenotype (%) [5]: 3% | Population Mitotic Cells (%) [5]: 29% | Population Normal (%) [5]: 96% | Population Pyknosed Nuclei (%) [5]: 7% | Population Tubulin-Different-Phenotype (%) [5]: 3% | Total Cell Count [5]: 241 | Population Apoptotic (%) [6]: 66% | Population Fragmented Nuclei (%) [6]: 12% | Population Healthy Nuclei (%) [6]: 76% | Population Hoechst High Intensity Objects (%) [6]: 2% | Population Membrane Permeable-Phenotype (%) [6]: 9% | Population Mitochondria Different-Phenotype (%) [6]: 2% | Population Mitotic Cells (%) [6]: 33% | Population Normal (%) [6]: 97% | Population Pyknosed Nuclei (%) [6]: 10% | Population Tubulin-Different-Phenotype (%) [6]: 4% | Total Cell Count [6]: 142 | Population Apoptotic (%) [7]: 96% | Population Fragmented Nuclei (%) [7]: 18% | Population Healthy Nuclei (%) [7]: 73% | Population Hoechst High Intensity Objects (%) [7]: 2% | Population Membrane Permeable-Phenotype (%) [7]: 6% | Population Mitochondria Different-Phenotype (%) [7]: 3% | Population Mitotic Cells (%) [7]: 4% | Population Normal (%) [7]: 97% | Population Pyknosed Nuclei (%) [7]: 8% | Population Tubulin-Different-Phenotype (%) [7]: 4% | Total Cell Count [7]: 301 | Population Apoptotic (%) [8]: 91% | Population Healthy Nuclei (%) [8]: 72% | Population Hoechst High Intensity Objects (%) [8]: 0% | Population Membrane Permeable-Phenotype (%) [8]: 7% | Population Mitotic Cells (%) [8]: 8% | Population Normal (%) [8]: 99% | Population Tubulin-Different-Phenotype (%) [8]: 3% | Total Cell Count [8]: 135 | Population Apoptotic (%) [9]: 97% | Population Fragmented Nuclei (%) [9]: 18% | Population Healthy Nuclei (%) [9]: 71% | Population Hoechst High Intensity Objects (%) [9]: 2% | Population Membrane Permeable-Phenotype (%) [9]: 5% | Population Mitochondria Different-Phenotype (%) [9]: 2% | Population Mitotic Cells (%) [9]: 2% | Population Normal (%) [9]: 97% | Population Pyknosed Nuclei (%) [9]: 10% | Population Tubulin-Different-Phenotype (%) [9]: 2% | Total Cell Count [9]: 357 | Population Apoptotic (%) [10]: 94% | Population Fragmented Nuclei (%) [10]: 14% | Population Healthy Nuclei (%) [10]: 76% | Population Hoechst High Intensity Objects (%) [10]: 4% | Population Membrane Permeable-Phenotype (%) [10]: 6% | Population Mitochondria Different-Phenotype (%) [10]: 1% | Population Mitotic Cells (%) [10]: 5% | Population Normal (%) [10]: 95% | Population Pyknosed Nuclei (%) [10]: 9% | Total Cell Count [10]: 198 | Population Apoptotic (%) [11]: 89% | Population Fragmented Nuclei (%) [11]: 14% | Population Healthy Nuclei (%) [11]: 75% | Population Hoechst High Intensity Objects (%) [11]: 3% | Population Membrane Permeable-Phenotype (%) [11]: 7% | Population Mitochondria Different-Phenotype (%) [11]: 3% | Population Mitotic Cells (%) [11]: 10% | Population Normal (%) [11]: 96% | Population Pyknosed Nuclei (%) [11]: 9% | Population Tubulin-Different-Phenotype (%) [11]: 3% | Total Cell Count [11]: 419 | Population Apoptotic (%) [12]: 94% | Population Fragmented Nuclei (%) [12]: 16% | Population Healthy Nuclei (%) [12]: 72% | Population Hoechst High Intensity Objects (%) [12]: 4% | Population Membrane Permeable-Phenotype (%) [12]: 9% | Population Mitochondria Different-Phenotype (%) [12]: 7% | Population Mitotic Cells (%) [12]: 5% | Population Normal (%) [12]: 95% | Population Pyknosed Nuclei (%) [12]: 10% | Population Tubulin-Different-Phenotype (%) [12]: 7% | Total Cell Count [12]: 175

Source: ChEMBL document CHEMBL5058577, “EUbOPEN Chemogenomics Library 2 (Multiplex)” (2022)
